Each structure is given as a SMILES string. pIC50: −log10 of the molar value. The source made the active and inactive calls. The calls are words filed in the database; no cut-off is given here.

For data set [1], the target named is T1, Ribosyldihydronicotinamide dehydrogenase [quinone] (Homo sapiens, UniProt P16083).
T1 sequence (P16083 whole entry): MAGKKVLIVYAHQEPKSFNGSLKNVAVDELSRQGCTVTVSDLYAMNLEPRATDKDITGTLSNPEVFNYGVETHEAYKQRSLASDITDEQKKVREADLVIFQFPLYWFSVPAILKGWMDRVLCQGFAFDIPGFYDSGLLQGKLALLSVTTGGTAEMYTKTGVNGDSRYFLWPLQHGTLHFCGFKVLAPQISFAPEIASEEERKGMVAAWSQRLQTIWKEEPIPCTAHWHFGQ
As to the kind of experiment: Inhibition of human recombinant NQO2 assessed as reduction of DCPIP by spectrophotometry. In outline: (§1)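 Recombinant human NQO2 (His-tag/size-exclusion purified from E. coli BL21) diluted to give about 0.1 A/min. Assay in 50 mM phosphate pH 7.4 with 40 μM DCPIP, 200 μM NRH, and inhibitor in DMSO (1.0% v/v final), with or without 2 μM BSA, at 37 °C. DCPIP reduction followed at 600 nm. IC50 = 50% reduction of initial rate by nonlinear fit; triplicates, three experiments.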

Data set [2] concerns HCT-116. As to the kind of experiment: Cytotoxicity against human HCT116 cells after 96 hrs by MTT assay. The format is cell-based. Particulars: HCT-116, 96 h. In outline:
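HCT116 cells in RPMI-1640 with 10% FCS and 2 mM glutamine, seeded at 2.5 × 10³ per well, left overnight, then exposed continuously for 96 h in full medium. Viability by MTT (1.5 mM final, 4 h, DMSO solubilization, A540). IC50 = concentration reducing OD by 50% relative to vehicle controls; repeated on at least three occasions.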

In data set [3] the test system is HCT-116. As to the kind of experiment: Cytotoxicity against human HCT116 cells after 24 hrs by MTT assay. The class given is cell-based. Particulars: HCT-116, 24 h. In a few lines: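 HCT116 cells in RPMI-1640 with 10% FCS and 2 mM glutamine, seeded at 2.5 × 10³ per well and attached overnight. Exposed to compound for 24 h, then drug replaced with fresh medium, growth to 96 h total. MTT 1.5 mM final for 4 h, formazan in DMSO, A540. IC50 = concentration giving 50% OD reduction versus vehicle; ≥3 separate experiments.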

The subject of a further data set is Nucleic Acid. As to the kind of experiment: Binding affinity to calf thymus DNA assessed as increase in melting temperature at 10 uM. The format is nucleic-acid assay. To be noted: Bos taurus. In a few lines:
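Calf thymus DNA (20 μg/mL) with 10 μM compound in low-salt phosphate buffer (7.5 mM NaH₂PO₄, 1 mM EDTA, pH 7.0). Cuvettes heated from 37 to 98 °C with A260 read at every degree. Tm taken from at least three independent determinations; 10 μM adriamycin served as positive control.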

Data set [4] addresses T2, Ribosyldihydronicotinamide dehydrogenase [quinone] (Homo sapiens) (UniProt P16083).
T2 sequence (whole entry): T1 sequence (P16083 whole entry)
As to the kind of experiment: Ratio of IC50 for human recombinant NQO2 in the presence of BSA to IC50 for human recombinant NQO2 in the absence of BSA. In outline: as §1

For data set [5], the target named is T1, Ribosyldihydronicotinamide dehydrogenase [quinone]. Description: Inhibition of human recombinant NQO2 assessed as reduction of DCPIP by spectrophotometry in the presence of 2 uM BSA. In a few lines: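 Recombinant human NQO2 (His-tag/size-exclusion purified, expressed in BL21 codon+ cells) in 50 mM phosphate pH 7.4 with 40 μM DCPIP and 200 μM NRH, 2 μM BSA present, inhibitor in DMSO (1.0% v/v final), 37 °C. DCPIP reduction followed at 600 nm; IC50 = 50% drop in initial rate by nonlinear fit; triplicates, three experiments.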

A short description of data set [6]: Drug uptake in nucleus of human MDA468 cells assessed as subcellular localization at 5 uM after 3 hrs by phalloidin-based fluorescent imaging. To be noted: mda-mb-468, 3 h. The format is ADME, cell-based. In outline: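 MDA-MB-468 cells grown on coverslips to about 70% confluency, exposed 3 h, fixed in 3.6% formaldehyde plus 0.2% glutaraldehyde, permeabilised with 0.1% Triton X-100, blocked in 10% BSA, stained with Alexa Fluor 568 phalloidin (1:1000) for actin. Imaged by fluorescence microscopy; compound excited at 340 nm, emission 520 nm; phalloidin read at 568 nm.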

Data set [7] can be described thus: Drug uptake in nucleus of human MDA468 cells assessed as subcellular localization at 25 uM after 3 hrs by phalloidin-based fluorescent imaging. The class given is ADME, cell-based. To be noted: mda-mb-468, 3 h. In a few lines:
(§2)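 MDA-MB-468 cells on coverslips at about 70% confluence treated 3 h. Fixed in 3.6% formaldehyde plus 0.2% glutaraldehyde, permeabilized with 0.1% Triton X-100, blocked in 10% BSA. Counterstained with Alexa Fluor 568 phalloidin (1:1000) to show actin architecture. Compound fluorescence imaged at excitation 340 nm, emission 520 nm; phalloidin visualized at 568 nm.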

A short description of data set [8]: Drug uptake in cytoplasm of human MDA468 cells at 25 uM after 3 hrs by phalloidin-based fluorescence imaging. The class given is ADME, cell-based. Particulars: mda-mb-468, 3 h. In outline:
as §2

Data set [9] deals with T2, Ribosyldihydronicotinamide dehydrogenase [quinone] (Homo sapiens). Description: Inhibition of NQO2-mediated activation of CB1954 in human MDA468 cells at 100 uM after 3 hrs in the presence of 100 uM […]. Particulars: MDA-MB-468. The class given is cell-based. In outline:
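MDA468 cells exposed 3 h to inhibitor together with CB1954 (10 μM in figure; varying concentrations per methods) plus 100 μM NRH cofactor. Cells then washed with PBS, refed with fresh medium, and incubated to 96 h total. Viability measured by MTT assay; protection from CB1954 toxicity serves as a readout of cellular NQO2 inhibition.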

The pIC50 is the IC50 on a negative log10 scale, so that one unit is a factor of ten. Regarding `Cc1nc2ccc(NCC[N+](C)(C)[O-])c3c(=O)c4cc(F)ccc4n1c23`, the pIC50 in data set [1] was 7.01; in the data set on HCT-116 [2], 5.04; with HCT-116 [3] it was 4.51.
As to `COc1ccc2c(c1)c(=O)c1c(NCC[N+](C)(C)[O-])ccc3nc(C)n2c31`, the pIC50 in [1] is 7.14; with HCT-116 [2] it was 4.94; in the data set with HCT-116 [3] it was 4.24.
As to `COc1cccc2c1C(=O)c1c(O)c3c(c(O)c1C2=O)C[C@@](O)(C(=O)CO)C[C@@H]3O[C@H]1C[C@H](N)[C@H](O)[C@H](C)O1`, the Tm in the data set with Nucleic Acid is 90.8 °C.
As for `Cc1nc2ccc(NCC[N+](C)(C)[O-])c3c(=O)c4ccccc4n1c23`, the negative logarithm of the IC50 (pIC50) was 7.25 in data set [1], 4.79 in the data set on HCT-116 [2] and 4.46 with HCT-116 [3].
For `CCN(CC)CCNc1ccc2nc(C)n3c4ccc(O)cc4c(=O)c1c23` the same measures were 7.27, 6.03 and 5.26.
The matching figures for `C[N+](C)([O-])CCNc1ccc2ncn3c4ccc(F)cc4c(=O)c1c23`: 6.69, 4.76 and 4.39.
With `C[N+](C)([O-])CCNc1ccc2ncn3c4ccc(O)cc4c(=O)c1c23`, the pIC50 in data set [1] was 7.38; with HCT-116 [2] it was 4.71; with HCT-116 [3] it was 4.41.
In the case of `Cc1nc2ccc(NCCN(C)C)c3c(=O)c4cc(F)ccc4n1c23`, the figures for the negative-log IC50 (pIC50) (in [1]; with HCT-116 [2]; in the data set with HCT-116 [3]) were 7.08, 6.29 and 5.68, respectively.
As to `CN(C)CCNc1ccc2ncn3c4ccccc4c(=O)c1c23`, the pIC50 in data set [1] was 6.94; in the data set with HCT-116 [2], 6.22; in the data set with HCT-116 [3] it was 5.60. Besides, the Ratio IC50 in [4] was found to be 38.
Regarding `CCN(CC)CCNc1ccc2ncn3c4ccc(O)cc4c(=O)c1c23` [C-1311], the figures for the negative logarithm of the IC50 (pIC50) (in [1]; in the data set on HCT-116 [2]; in the data set with HCT-116 [3]) were 6.90, 5.94 and 5.38, respectively.
As for `C[N+](C)([O-])CCNc1ccc2ncn3c4ccccc4c(=O)c1c23`, the negative-log IC50 (pIC50) in [1] is 7.02; in the data set with HCT-116 [2], 4.92; with HCT-116 [3], 4.39. Further, the Ratio IC50 in data set [4] was found to be 6.5.
On to `CN(C)CCNc1ccc2ncn3c4ccc(F)cc4c(=O)c1c23`, for which the figures for the pIC50 (in data set [1]; in the data set on HCT-116 [2]; with HCT-116 [3]) were 7.01, 6.18 and 5.54, respectively.
As to `COc1ccc2c(c1)c(=O)c1c(NCCN(C)C)ccc3nc(C)n2c31`, the negative-log IC50 (pIC50) in [1] is 7.34; in the data set on HCT-116 [2] it was 6.34; with HCT-116 [3] it was 5.73.
For `COc1ccc2c(c1)c(=O)c1c(NCCN(C)C)ccc3ncn2c31`, the negative logarithm of the IC50 (pIC50) was 7.23 in data set [1], 6.29 in the data set on HCT-116 [2], 5.49 in data set [5] and 5.68 with HCT-116 [3]. Further, the Tm in the data set with Nucleic Acid stood at 88.6 °C. Also, the Ratio IC50 in [4] was 54. The Drug uptake result in [6] is listed as “Active”.
With `Cc1nc2ccc(NCCN(C)C)c3c(=O)c4ccccc4n1c23`, the pIC50 in [1] was 7.05; in the data set with HCT-116 [2], 6.30; in the data set with HCT-116 [3], 5.71.
The matching figures for `Cc1nc2ccc(NCCN(C)C)c3c(=O)c4cc(O)ccc4n1c23`: 7.05, 6.02 and 5.52.
The matching figures for `Cc1nc2ccc(NCCN(C)C)c3c(=O)c4cc(Br)ccc4n1c23`: 7.13, 6.36 and 5.72.
Regarding `CN(C)CCNc1ccc2ncn3c4ccc(O)cc4c(=O)c1c23`, the results for the pIC50 (in data set [1]; in the data set with HCT-116 [2]; in the data set on HCT-116 [3]) were 7.08, 6.43 and 5.79, respectively.
The matching figures for `Cc1nc2ccc(NCC[N+](C)(C)[O-])c3c(=O)c4cc(Br)ccc4n1c23`: 7.33, 4.97 and 4.31.
Regarding `COc1ccc2c(c1)c(=O)c1c(NCC[N+](C)(C)[O-])ccc3ncn2c31`, the pIC50 in data set [1] was 7.85; with HCT-116 [2] it was 4.89; in data set [5], 7.01; in the data set on HCT-116 [3], 4.39. The Drug uptake result in [7] is reported as “Not Active”; in data set [8], “Active”. The Tm in the data set with Nucleic Acid turned out to be 85 °C. For the same molecule, the Ratio IC50 in data set [4] is 7. Besides, in data set [9], the inhibition entry was “Active”.

(Values after ChEMBL document CHEMBL1833815, “Novel inhibitors of NRH:quinone oxidoreductase 2 (NQO2): crystal structures, biochemical activity, and intracellular effects of imidazoacridin-6-ones” (J Med Chem, 2011).)
